YB-1 expr inh = inhibitors of YB-1 gene expression, primary screen, cell-based, fluorescence; delta delta Cp (YB-1 minus CDIP) (no concentration beside the values); hit rate 0.37% among 30,000; U2OS, qRT-PCR YB-1 vs CDIP delta delta Cp, 16 h; active compounds read high; zero = DMSO, each unit about twofold; AID 434959, 2010;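 active means delta delta Cp rounded down to an integer at or above 3, about 3 SD of DMSO wells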;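 further: higher means less YB-1 transcript or more CDIP transcript relative to DMSO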
INS-1E ATP HTS = protection of INS-1E cells from cytokine death, primary screen, ATP luminescence, single point | protection from cytokine-induced ATP loss, % at 10 µM | hit rate 0.1% among 20,000 | INS-1E cytokine-induced death, 48 h; normalised: neutral wells 0, positive control 100 | AID 488910, 2010;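 active means mean replicate protection from cytokine-induced ATP loss at least 50% and at least 75% of replicates each reaching 50%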
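Assay system – rat INS-1E insulinoma cell line · Quantity – 8000 cells per well · Buffer or medium – RPMI without phenol red, 5% FBS · Schedule – 48 h co-treatment, 10 min post-lysis read · Technique – luminescent ATP assay (CellTiter-Glo)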
T cruzi intra = inhibitors of intracellular Trypanosoma cruzi, primary screen, cell-based, plate reader, single point, set 2; intracellular Trypanosoma cruzi in host cells; activity score (inhibition), % at 5.01 µM; hit rate 4.9% among 22,000; AID 651903, 2012; in the data active means activity score above about 55%;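 further: parasites and compound incubated about four days before reading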
A number is an active result. Many of the other results were omitted from the sample, so hits are more common in it than they were.

How did C[C@@H]1CN([C@H](C)CO)C(=O)Cc2cc(NS(=O)(=O)c3ccccc3)ccc2O[C@@H]1CN(C)Cc1ccc(C(=O)Nc2ccccc2N)cc1 do in these assays?
YB-1 expr inh: inactive; INS-1E ATP HTS: inactive; T cruzi intra: 58

How did C[C@@H]1CCCCO[C@@H](CN(C)S(=O)(=O)c2cccs2)[C@@H](C)CN([C@H](C)CO)C(=O)c2cc(NC(=O)CCC(F)(F)F)ccc2O1 do in these assays?
YB-1 expr inh: inactive; INS-1E ATP HTS: inactive; T cruzi intra: inactive

Results for C[C@H](CO)N1C[C@H](C)[C@H](CN(C)Cc2ccc(F)cc2)Oc2ncc(-c3cc4ccccc4o3)cc2C1=O ?
YB-1 expr inh: inactive; T cruzi intra: 78

Results for CN(/N=C/c1ccccc1)C1=NS(=O)(=O)c2ccccc21 ?
YB-1 expr inh: inactive

Results for O=C(Nc1ccccc1)C(=S)N1CCOCC1 ?
YB-1 expr inh: inactive

How did C[C@@H]1CN([C@H](C)CO)C(=O)Cc2cc(NC(=O)Nc3ccc(F)cc3)ccc2O[C@@H]1CN(C)Cc1ccc(C(F)(F)F)cc1 do in these assays?
YB-1 expr inh: inactive; INS-1E ATP HTS: inactive; T cruzi intra: 60.2

What do the screens show for `C[C@H]1CN([C@@H](C)CO)C(=O)c2cc(NC(=O)Nc3cccc4ccccc34)ccc2O[C@@H]1CN(C)Cc1ccc(Cl)c(Cl)c1`?
YB-1 expr inh: inactive; INS-1E ATP HTS: inactive; T cruzi intra: 65

How did C[C@@H]1O[C@@H](O[C@H]2[C@H](O[C@H]3CC[C@@]4(C)C(CC[C@]5(C)C4C=C[C@]46OC[C@@]7(CCC(C)(C)C[C@H]74)[C@@H](O)C[C@]65C)[C@]3(C)CO)O[C@H](CO)[C@@H](O)[C@@H]2O[C@@H]2O[C@H](CO)[C@@H](O[C@@H]3O[C@@H](C)[C@H](O)[C@@H](O)[C@H]3O)[C@H](O)[C@H]2O)[C@H](O)[C@H](O)[C@H]1O (stereo partly specified) do in these assays?
YB-1 expr inh: 3.35

How did C[C@H](CO)N1C[C@H](C)[C@@H](CN(C)C(=O)Nc2ccccc2)Oc2c(NC(=O)Nc3cccc4ccccc34)cccc2C1=O do in these assays?
YB-1 expr inh: inactive; INS-1E ATP HTS: inactive; T cruzi intra: 67.6

How did Cc1nc2sc3c(c2c2nnc(SCC(=O)c4ccccc4)n12)CCCC3 do in these assays?
YB-1 expr inh: inactive

What do the screens show for `C[C@@H]1CN([C@H](C)CO)C(=O)Cc2cc(NC(=O)Nc3cccc4ccccc34)ccc2O[C@@H]1CN(C)Cc1ccc(Cl)c(Cl)c1`?
YB-1 expr inh: inactive; INS-1E ATP HTS: inactive; T cruzi intra: 68

What do the screens show for `O=S(=O)(CCSc1nccc(-c2ccc(Cl)cc2)n1)c1ccc(Cl)cc1`?
YB-1 expr inh: inactive

How did C[C@@H]1CN([C@@H](C)CO)C(=O)c2cc(NS(=O)(=O)c3ccccc3)ccc2O[C@@H]1CN(C)Cc1ccc(Cl)c(Cl)c1 do in these assays?
YB-1 expr inh: inactive; INS-1E ATP HTS: inactive; T cruzi intra: inactive

Results for C[C@H]1CN([C@@H](C)CO)C(=O)c2cccc(NS(=O)(=O)c3ccc(Cl)cc3)c2O[C@@H]1CN(C)Cc1ccc(-c2ccccc2)cc1 ?
YB-1 expr inh: inactive; INS-1E ATP HTS: inactive; T cruzi intra: inactive

How did C[C@@H]1CN([C@@H](C)CO)C(=O)c2cccc(NS(=O)(=O)c3cccs3)c2O[C@@H]1CN(C)Cc1ccc(C(=O)O)cc1 do in these assays?
YB-1 expr inh: inactive; INS-1E ATP HTS: inactive; T cruzi intra: inactive

How did O=C(COC(=O)c1ccc(Cl)cc1NC(=O)c1ccc(Cl)cc1)c1ccccc1 do in these assays?
YB-1 expr inh: inactive

How did C[C@@H]1CCOC(=O)C=CC=CC(=O)O[C@@H]2C[C@H]3O[C@@H]4C=C(C(=O)O)CC[C@]4(COC(=O)[C@H]1O)[C@]2(C)[C@]31CO1 do in these assays?
YB-1 expr inh: inactive

Results for COC(=O)c1c(N)n(CCc2ccccc2)c2nc3ccccc3nc12 ?
YB-1 expr inh: inactive

What do the screens show for `C[C@@H]1CN([C@H](C)CO)C(=O)c2cccc(NC(=O)c3nc4ccccc4s3)c2O[C@@H]1CN(C)Cc1ccc(C(F)(F)F)cc1`?
YB-1 expr inh: inactive; INS-1E ATP HTS: inactive; T cruzi intra: inactive

What do the screens show for `COc1ccc(NC(=O)Nc2ccc3c(c2)CC(=O)N([C@H](C)CO)C[C@H](C)[C@H](CN(C)Cc2ccc(C(=O)Nc4ccccc4N)cc2)O3)cc1`?
YB-1 expr inh: inactive; INS-1E ATP HTS: inactive; T cruzi intra: inconclusive

What do the screens show for `C[C@H](CO)N1C[C@H](C)[C@@H](CN(C)Cc2ccccc2)Oc2c(cccc2N(C)C)C1=O`?
YB-1 expr inh: inactive; INS-1E ATP HTS: inactive; T cruzi intra: inactive

How did C[C@@H]1CN([C@@H](C)CO)C(=O)c2cccc(NS(=O)(=O)c3ccccc3)c2O[C@@H]1CN(C)CC1CC1 do in these assays?
YB-1 expr inh: inactive; INS-1E ATP HTS: inactive; T cruzi intra: 57

Results for O=C(CSc1ccc(F)cc1Cl)C12CC3CC(CC(C3)C1)C2 ?
YB-1 expr inh: 7.2

How did CC1(C)CC(O)CC2(C)OC(=O)C=C12 (stereo unspecified) do in these assays?
YB-1 expr inh: inactive

Results for C=C(C)C(=O)O[C@H]1[C@H]2C(=C)C(=O)O[C@@H]2C[C@@H](C)/C=C/C(=O)[C@](C)(O)[C@@H]1OC(C)=O ?
YB-1 expr inh: inactive

What do the screens show for `CCC(C)[C@H](NC(=O)c1ccco1)C(=O)O` (stereo partly specified)?
YB-1 expr inh: inactive

What do the screens show for `CC(C)NC(=O)Nc1ccc2c(c1)C(=O)N([C@H](C)CO)C[C@H](C)[C@@H](CN(C)C(=O)Nc1ccc(C(F)(F)F)cc1)OCCCC[C@@H](C)O2`?
YB-1 expr inh: inactive; INS-1E ATP HTS: inactive; T cruzi intra: inactive

What do the screens show for `Cc1ccc(S(=O)(=O)Nc2cccc3c2O[C@@H](CN(C)Cc2ccc(-c4ccccc4)cc2)[C@@H](C)CN([C@@H](C)CO)C3=O)cc1`?
YB-1 expr inh: inactive; INS-1E ATP HTS: inactive; T cruzi intra: 73.9

What do the screens show for `Cc1oc2cc(OC(C)C)ccc2c(=O)c1-c1ccc2c(c1)OCCO2`?
YB-1 expr inh: 6.88

Results for C[C@H]1CN([C@@H](C)CO)C(=O)c2cccc(NC(=O)c3ccncc3)c2O[C@@H]1CN(C)Cc1ccc(C(=O)O)cc1 ?
YB-1 expr inh: inactive; INS-1E ATP HTS: inactive; T cruzi intra: inactive

Results for CC(C)(C)c1ccc(CSCC(=O)Nc2ccccc2C#N)cc1 ?
YB-1 expr inh: inactive

What do the screens show for `S=c1[nH][n+]2c(-c3ccccc3)cc(-c3ccccc3)nc2s1`?
YB-1 expr inh: inactive

What do the screens show for `C[C@@H]1CN([C@H](C)CO)C(=O)c2cccc(NC(=O)c3ccncc3)c2O[C@@H]1CN(C)Cc1ccc(-c2ccccc2)cc1`?
YB-1 expr inh: inactive; INS-1E ATP HTS: inactive; T cruzi intra: 66.7

Results for C[C@H](CO)N1C[C@H](C)[C@H](CN(C)Cc2ccc(C(=O)Nc3ccccc3N)cc2)Oc2ccc(NC(=O)C3CC3)cc2CC1=O ?
YB-1 expr inh: inactive; INS-1E ATP HTS: inactive; T cruzi intra: 62.8

How did C[C@H](CO)N1C[C@H](C)[C@H](CN(C)Cc2ccncc2)Oc2ncc(-c3cc4ccccc4o3)cc2C1=O do in these assays?
YB-1 expr inh: inactive; T cruzi intra: inactive

How did O=C(CN1CC(=O)Oc2ccccc21)Nc1ccc(O)cc1 do in these assays?
YB-1 expr inh: inactive

How did C[C@H](CO)N1C[C@H](C)[C@H](CN(C)C(=O)Nc2ccc(F)cc2)Oc2ncc(C#Cc3ccc(F)cc3)cc2C1=O do in these assays?
YB-1 expr inh: inactive; T cruzi intra: inactive

Source: PubChem (Broad Institute)
